Results reported in ChEMBL document CHEMBL1126030, “Synthesis and antiviral activity of a series of HIV-1 protease inhibitors with functionality tethered to the P1 or P1' phenyl substituents: X-ray crystal structure assisted design” (J Med Chem, 1992).

Key:
[1] = target: T1, Human immunodeficiency virus type 1 protease (Human immunodeficiency virus 1, UniProt Q72874); experiment: (§1) In vitro enzyme inhibitory activity against HIV-1 protease.
[2] = target: Human immunodeficiency virus type 1 protease (Human immunodeficiency virus 1) (UniProt Q72874); experiment: Ratio of inhibitory activity on HIV-1 protease (IC50) to antiviral activity against HIV-1 in human H9 T-lymphoid cell-ELISA assay(CIC); format: functional, cell-based
In short: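 Ratio of enzyme IC50 against HIV-1 protease to CIC. CIC is the minimum cell culture inhibitory concentration that prevents spread of HIV-1 infection in human H9 T-lymphoid cells, read out by p24 ELISA.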

H9 [3] = experiment: In vitro anti viral activity against HIV-1 in human H9 T-lymphoid cell culture by p-24-ELISA assay; format: functional
In short: (§2)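 Read-out is the minimum cell culture inhibitory concentration (CIC), the lowest concentration that fully prevents spread of viral infection in the human cell culture. Spread is scored by fixed-cell immunofluorescence or by p24 ELISA.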

H9 [4] = experiment: In vitro anti viral activity against HIV-1 in human H9 T-lymphoid cell culture by fixed cell immunofluorescence assay; format: functional; in short: as §2
MT4 [5] = experiment: In vitro anti viral activity against HIV-1(IIIB) in MT-4 T-lymphoid cell culture by p-24-ELISA assay; format: functional, Homo sapiens; in short: as §2
MT4 [6] = experiment: In vitro anti viral activity against HIV-1(IIIb) MT-4 T-lymphoid cell culture by fixed cell immunofluorescence assay; format: functional, Homo sapiens; in short: as §2
Homo sapiens [7] = species on record: Homo sapiens; experiment: In vitro anti viral activity against HIV-1(SF162) in monocytes/macrophages by fixed cell immunofluorescence assay; format: functional; in short: as §2
MT4 [8] = experiment: In vitro anti viral activity against HIV-1(MN) in MT-4 T-lymphoid cell culture by fixed cell immunofluorescence assay; format: functional, Homo sapiens; in short: as §2
H9 [9] = experiment: In vitro anti viral activity against HIV-1(IIIb) in H9 T-lymphoid cell culture by fixed cell immunofluorescence assay; format: functional, Homo sapiens; in short: as §2
H9 [10] = experiment: In vitro anti viral activity against SIV-mac251 in H9 T-lymphoid cell culture by fixed cell immunofluorescence assay; format: functional, Homo sapiens; in short: as §2
MT4 [11] = experiment: In vitro anti viral activity against HIV-1(RUTZ) in MT-4 T-lymphoid cell culture by fixed cell immunofluorescence assay; format: functional, Homo sapiens; in short: as §2
H9 [12] = experiment: In vitro anti viral activity against SIV(mne) in H9 T-lymphoid cell culture by fixed cell immunofluorescence assay; format: functional, Homo sapiens; in short: as §2
[13] = target: T1, Human immunodeficiency virus type 1 protease; experiment: as §1; format: functional
MT4 [14] = experiment: In vitro anti viral activity against HIV-1(WMJ-2) in MT-4 T-lymphoid cell culture by fixed cell immunofluorescence assay; format: functional, Homo sapiens; in short: as §2
H9 [15] = experiment: In vitro anti viral activity against HIV-1(IIIb) in H9 T-lymphoid cell culture by p-24 ELISA assay; format: functional, Homo sapiens; in short: as §2
MT4 [16] = experiment: In vitro anti viral activity against HIV-1(IIIb) MT-4 T-lymphoid cell culture by p-24-ELISA assay; format: functional, Homo sapiens; in short: as §2
Homo sapiens [17] = species on record: Homo sapiens; experiment: In vitro anti viral activity against HIV-1(IIIb) in peripheral blood lymphocytes by p-24-ELISA assay; format: functional; in short: as §2
Homo sapiens [18] = species on record: Homo sapiens; experiment: In vitro anti viral activity against HIV-1(IIIb) in peripheral blood lymphocytes by fixed cell immunofluorescence assay; format: functional; in short: as §2
MT4 [19] = experiment: In vitro anti viral activity against HIV-1(RF) in MT-4 T-lymphoid cell culture by fixed cell immunofluorescence assay; format: functional, Homo sapiens; in short: as §2

For CC(C)(C)OC(=O)N[C@@H](Cc1ccccc1)[C@@H](O)CC(Cc1ccc(OCC(=O)O)cc1)C(=O)NC1c2ccccc2C[C@H]1O (some centres undefined), the IC50 [1] was 0.04 nM, the I/C [2] was under 0.0001 and the CIC (H9 [3]) was over 400 nM.
CC(C)(C)OC(=O)N[C@@H](Cc1ccccc1)[C@@H](O)C[C@@H](Cc1ccc(O)cc1)C(=O)N[C@H]1c2ccccc2C[C@H]1O gave a CIC (H9 [4]) of 25 nM, an IC50 [1] of 0.16 nM and an I/C [2] of 0.0032. The CIC (H9 [3]) was 50 nM.
CC(C)(C)OC(=O)N[C@@H](Cc1ccc(O)cc1)[C@@H](O)C[C@@H](Cc1ccc(O)cc1)C(=O)NC1c2ccccc2C[C@H]1O (some centres undefined) showed a CIC (H9 [4]) of 780 nM, an IC50 [1] of 0.15 nM and an I/C [2] of 0.0002.
Cc1cn([C@H]2C[C@H](N=[N+]=[N-])[C@@H](CO)O2)c(=O)[nH]c1=O [ZIDOVUDINE] gave a CIC (MT4 [5]) of 25 nM.
For CC(C)(C)OC(=O)N[C@@H](Cc1ccccc1)[C@@H](O)C[C@@H](Cc1ccc(OCCN2CCCCC2)cc1)C(=O)NC1c2ccccc2C[C@H]1O (some centres undefined), the CIC (H9 [4]) was 400 nM, the IC50 [1] was 1.6 nM and the I/C [2] was 0.004.
Molecule CC(C)(C)OC(=O)N[C@@H](Cc1ccccc1)[C@@H](O)C[C@@H](Cc1ccc(OCCN2CCCC2)cc1)C(=O)NC1c2ccccc2C[C@H]1O (some centres undefined) has an IC50 [1] of 1.8 nM.
With CC(C)(C)OC(=O)N[C@@H](Cc1ccccc1)[C@@H](O)C[C@@H](Cc1ccc(OCCCN2CCOCC2)cc1)C(=O)NC1c2ccccc2C[C@H]1O (some centres undefined) the CIC (H9 [4]) was 200 nM, the IC50 [1] was 2 nM and the I/C [2] was 0.01.
Work on CC(C)(C)OC(=O)N[C@@H](Cc1ccccc1)[C@@H](O)C[C@@H](Cc1ccc(OCCO)cc1)C(=O)NC1c2ccccc2C[C@H]1O (some centres undefined) yielded an IC50 [1] of 0.09 nM, an I/C [2] of 0.0018 and a CIC (H9 [3]) of 50 nM.
Work on CC(C)(C)OC(=O)N[C@@H](Cc1ccccc1)[C@@H](O)C[C@@H](Cc1ccc(OCCN2CCS(=O)(=O)CC2)cc1)C(=O)NC1c2ccccc2C[C@H]1O (some centres undefined) yielded an IC50 [1] of 0.08 nM, an I/C [2] of 0.0008 and a CIC (H9 [3]) of 100 nM.
CC(C)(C)OC(=O)N[C@@H](Cc1ccccc1)[C@@H](O)C[C@@H](Cc1ccc(OCCN2CC[S+]([O-])CC2)cc1)C(=O)NC1c2ccccc2C[C@H]1O (some centres undefined) showed a CIC (H9 [4]) of 200 nM, an IC50 [1] of 0.07 nM and an I/C [2] of 0.00035.
Molecule CC(C)(C)OC(=O)N[C@@H](Cc1ccc(O)cc1)[C@@H](O)C[C@@H](Cc1ccccc1)C(=O)NC1c2ccccc2C[C@H]1O (some centres undefined) has a CIC (H9 [4]) of 50 nM, an IC50 [1] of 0.35 nM and an I/C [2] of 0.007. The CIC (H9 [3]) was 25 nM.
NC1N=CNc2c1ncn2[C@H]1CC[C@@H](CO)O1 (some centres undefined) showed a CIC (H9 [4]) of 25000 nM.
Work on CC(C)(C)OC(=O)N[C@@H](Cc1ccccc1)[C@@H](O)C[C@@H](Cc1ccc(OCC(=O)N2CCOCC2)cc1)C(=O)NC1c2ccccc2C[C@H]1O (some centres undefined) yielded an IC50 [1] of 0.2 nM, an I/C [2] of 0.004 and a CIC (H9 [3]) of 50 nM.
CC(C)(C)OC(=O)N[C@@H](Cc1ccccc1)[C@@H](O)C[C@@H](Cc1ccc(OCc2ccccc2)cc1)C(=O)NC1c2ccccc2C[C@H]1O (some centres undefined) was tested, and the IC50 [1] was 0.18 nM, the I/C [2] was 0.0036 and the CIC (H9 [3]) was 50 nM.
In the case of COCCN(CCOC)CCOc1ccc(C[C@H](C[C@H](O)[C@H](Cc2ccccc2)NC(=O)OC(C)(C)C)C(=O)NC2c3ccccc3C[C@H]2O)cc1 (some centres undefined), the CIC (H9 [4]) is reported as 50 nM, the IC50 [1] is reported as 0.9 nM and the I/C [2] is reported as 0.018.
In the case of CC(C)(C)OC(=O)N[C@@H](Cc1ccc(OCCN2CCOCC2)cc1)[C@@H](O)C[C@@H](Cc1ccccc1)C(=O)NC1c2ccccc2C[C@H]1O (some centres undefined), the CIC (H9 [4]) is reported as 50 nM, the IC50 [1] is reported as 0.55 nM and the I/C [2] is reported as 0.011.
For CC(C)(C)OC(=O)N[C@@H](Cc1ccccc1)[C@@H](O)C[C@@H](Cc1ccc(OCC[N+]2([O-])CCOCC2)cc1)C(=O)NC1c2ccccc2C[C@H]1O (some centres undefined), the IC50 [1] was 0.2 nM, the I/C [2] was 0.002 and the CIC (H9 [3]) was 100 nM.
For CC(C)(C)OC(=O)N[C@@H](Cc1ccccc1)[C@@H](O)C[C@@H](Cc1ccccc1)C(=O)N[C@H]1c2ccccc2C[C@H]1O, the CIC (H9 [4]) was 400 nM, the IC50 [1] was 0.35 nM and the I/C [2] was 0.0009.
In the case of CC(C)(C)OC(=O)N[C@@H](Cc1ccccc1)[C@@H](O)C[C@@H](Cc1ccc(OCCN2CCSCC2)cc1)C(=O)NC1c2ccccc2C[C@H]1O (some centres undefined), the CIC (H9 [4]) is reported as 50 nM, the IC50 [1] is reported as 0.47 nM and the I/C [2] is reported as 0.0094.
CN(C)CCOc1ccc(C[C@H](C[C@H](O)[C@H](Cc2ccccc2)NC(=O)OC(C)(C)C)C(=O)NC2c3ccccc3C[C@H]2O)cc1 (some centres undefined) was tested, and the CIC (H9 [4]) was 400 nM, the IC50 [1] was 1 nM and the I/C [2] was 0.0025.
CN1CCN(CCOc2ccc(C[C@H](C[C@H](O)[C@H](Cc3ccccc3)NC(=O)OC(C)(C)C)C(=O)NC3c4ccccc4C[C@H]3O)cc2)CC1 (some centres undefined) showed an IC50 [1] of 0.2 nM, an I/C [2] of 0.002 and a CIC (H9 [3]) of 100 nM.
Molecule CC(C)(C)OC(=O)N[C@@H](Cc1ccccc1)[C@@H](O)C[C@@H](Cc1ccc(OCCN2CCOCC2)cc1)C(=O)N[C@H]1c2ccccc2C[C@H]1O has a CIC (MT4 [6]) of 25 nM, a CIC (Homo sapiens [7]) of 50 nM and a CIC (MT4 [8]) of 25 nM. It also gave a CIC (H9 [9]) of 12 nM, a CIC (H9 [10]) of 800 nM and a CIC (MT4 [11]) of 12 nM. It also gave a CIC (H9 [12]) of 200 nM, an IC50 [13] of 0.45 nM and a CIC (H9 [4]) of 12 nM. The CIC (MT4 [14]) was 12 nM, the CIC (H9 [15]) was 25 nM and the I/C [2] was 0.038. It also gave a CIC (MT4 [16]) of 50 nM, a CIC (Homo sapiens [17]) of 25 nM and a CIC (Homo sapiens [18]) of 0.78 nM. For the same molecule, the CIC (H9 [3]) was 50 nM and the CIC (MT4 [19]) was 50 nM.
For CC(C)(C)OC(=O)N[C@@H](Cc1ccc(OCCN2CCOCC2)cc1)[C@@H](O)C[C@@H](Cc1ccc(OCCN2CCOCC2)cc1)C(=O)NC1c2ccccc2C[C@H]1O (some centres undefined), the CIC (H9 [4]) was 100 nM, the IC50 [1] was 1.9 nM and the I/C [2] was 0.019.
